The subject of the first experiment is HEL. Briefly: Inhibition of human CMV DNA synthesis in CMV-infected HEL cells. In kind it is functional, cell-based.
Settings: not given
The procedure, abridged:
(§1)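 Dot-blot hybridization. HEL cells in MEM + 10% FCS infected with HCMV AD169 at about 1 pfu/cell for 60–90 min. Medium replaced by 3-fold drug dilutions (4–6 concentrations, duplicate wells) or DMSO. Incubated 48–96 h at 37 °C, 5% CO2. SDS/pronase lysates spotted on nitrocellulose, hybridized with 32P-labeled cloned viral DNA probe and counted. IC50 is 50% inhibition of viral DNA.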
What is called IC50 is the point on the concentration scale where inhibition reaches its midpoint. Read a low IC50 as greater potency. Compound `Nc1nc(O)cc(Nc2ccc(Cl)c(F)c2)n1` displayed an IC50 of 70 µM.

Turning to `Oc1cc(Nc2ccc(Cl)c(Cl)c2)nc(O)n1`, the IC50 was 40 µM. This IC50 lies about 1.8-fold lower than the previous one.

On to `Nc1nc(O)cc(Nc2cc(Cl)cc(Cl)c2)n1`, for which it took 28 µM to reach half-maximal inhibition (IC50).

`Oc1cc(Nc2ccc(Cl)c(F)c2)nc(O)n1`: the IC50 was > 200 µM.

As to `Nc1nc(O)cc(Nc2cc(F)cc(Cl)c2)n1`, the IC50 is > 200 µM.

Take `Oc1[nH]c(Nc2cc(Cl)cc(Cl)c2)nc2ncnc1-2`: the half-maximal inhibitory concentration (IC50) was determined as 33 µM.

In turn, `Nc1nc(Cl)cc(Nc2ccc(Cl)c(Cl)c2)n1` displayed an IC50 of 9.1 µM. Compared with the last compound, the IC50 is about 3.6-fold lower.

Compound `OCC(CO)OCn1cnc2c(O)nc(Nc3cc(Cl)cc(Cl)c3)nc21` registered an IC50 of 45 µM.

As for `Nc1[nH]c(Nc2ccc(Cl)c(Cl)c2)nc2ncnc1-2`, the IC50 turned out to be 5 µM.

`Nc1[nH]c(Nc2cc(Cl)cc(Cl)c2)nc2ncnc1-2` registered an IC50 of 8 µM. This IC50 lies about 1.6-fold higher than the previous one.

`Nc1nc(Nc2cc(Cl)cc(Cl)c2)nc2c1ncn2[C@H]1C[C@H](O)[C@@H](CO)O1` showed an IC50 of 8.6 µM.

As for `Nc1nc(O)cc(Nc2ccc(F)c(F)c2)n1`, half-maximal inhibition (IC50) required 115 µM.

Compound `OCCOCn1cnc2c(Cl)nc(Nc3cc(Cl)cc(Cl)c3)nc21` registered an IC50 of 12.5 µM. This IC50 lies about 9.2-fold lower than the previous one.

`OCCOCn1cnc2c(O)nc(Nc3cc(Cl)cc(Cl)c3)nc21` showed an IC50 of 15.2 µM. The IC50 values of the last two compounds are within 1.5-fold of each other.

In the case of `Oc1cc(Nc2cc(F)cc(Cl)c2)nc(O)n1`, the IC50 is > 200 µM.

The compound `Nc1nc(Nc2cc(Cl)cc(Cl)c2)nc2c1ncn2COCCO` displayed an IC50 of 7.9 µM.

In turn, `Oc1cc(Nc2ccc(F)c(Cl)c2)nc(O)n1` registered an IC50 of 140 µM.

Consider `Oc1cc(Nc2ccc(F)c(F)c2)nc(O)n1`, for which the IC50 is > 200 µM.

`Oc1[nH]c(Nc2ccc(Cl)c(Cl)c2)nc2ncnc1-2` gave a 50% inhibitory concentration (IC50) of 12 µM.

`Oc1cc(Nc2cc(F)cc(F)c2)nc(O)n1`: the IC50 was > 200 µM.

As for `Nc1nc(O)cc(Nc2cc(F)cc(F)c2)n1`, the IC50 worked out at 63 µM.

In the case of `Nc1nc2c(ncn2COC(CO)CO)c(=O)[nH]1` [GANCICLOVIR], the IC50 amounted to 0.5 µM.

Compound `Nc1nc(O)cc(Nc2ccc(Cl)c(Cl)c2)n1` returned an IC50 of 25 µM. This IC50 lies about 50-fold higher than the previous one.

Regarding `Nc1nc(Cl)cc(Nc2cc(Cl)cc(Cl)c2)n1`, the IC50 worked out at 4.7 µM.

The compound `OC[C@H]1O[C@@H](n2cnc3c(O)nc(Nc4cc(Cl)cc(Cl)c4)nc32)C[C@@H]1O` yielded an IC50 of 15.1 µM.

`Nc1nc(O)cc(Nc2ccc(F)c(Cl)c2)n1` gave an IC50 of 20 µM.

The compound `Oc1cc(Nc2cc(Cl)cc(Cl)c2)nc(O)n1` showed an IC50 of 25 µM.

On to `O=C(O)P(=O)(O)O` [FOSCARNET SODIUM], for which the midpoint of inhibition, the IC50, lay at 15.5 µM. Against the preceding compound, the IC50 is about 1.6-fold lower.

Compound `OC[C@H]1O[C@@H](n2cnc3c(Cl)nc(Nc4cc(Cl)cc(Cl)c4)nc32)C[C@@H]1O` had an IC50 of 7.9 µM.

The compound `Nc1nc(Nc2cc(Cl)cc(Cl)c2)nc2c1ncn2COC(CO)CO` had an IC50 of 47.9 µM.

The next experiment concerns Nucleic Acid. Briefly: Inhibitory activity against HCMV DNA polymerase in virus infected cells. Type of experiment: functional, cell-based, Human betaherpesvirus 5.
Settings: not given
The method in brief:
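HCMV DNA polymerase partially purified from HEL cells infected with AD169 (MOI 2, 3 days) by phosphocellulose and DEAE-cellulose chromatography. Assay buffer was 40 mM Tris-HCl pH 7.8 with 8 mM MgCl2, 100 mM KCl, 4 mM 2-mercaptoethanol, 0.1 mM dATP/dGTP/dCTP/[3H]dTTP and activated calf thymus DNA. Incubated 60 min at 37 °C; acid-precipitable counts measured. IC50 is the mean of duplicate experiments.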
`Oc1cc(Nc2ccc(Cl)c(Cl)c2)nc(O)n1` showed an IC50 of 45 µM.

`Nc1nc(O)cc(Nc2cc(Cl)cc(Cl)c2)n1`: half-maximal inhibition (IC50) was put at 175 µM.

For the compound `Oc1[nH]c(Nc2cc(Cl)cc(Cl)c2)nc2ncnc1-2`, 140 µM corresponded to half-maximal inhibition (IC50).

`Nc1nc(Cl)cc(Nc2ccc(Cl)c(Cl)c2)n1` came in with a half-inhibitory concentration (IC50) of 150 µM.

Regarding `Nc1[nH]c(Nc2cc(Cl)cc(Cl)c2)nc2ncnc1-2`, the IC50 is 250 µM.

`Oc1[nH]c(Nc2ccc(Cl)c(Cl)c2)nc2ncnc1-2` gave an IC50 of 330 µM.

Consider `Nc1nc(O)cc(Nc2ccc(Cl)c(Cl)c2)n1`, for which 360 µM corresponded to half-maximal inhibition (IC50).

Turning to `Oc1cc(Nc2cc(Cl)cc(Cl)c2)nc(O)n1`, inhibition was half-maximal at 65 µM (IC50).

The test system of another experiment is HEL. Briefly: Concentration that inhibits HCMV yield by 90% relative to control cultures without drugs. As to conditions: Homo sapiens. Type of experiment: functional. The procedure, abridged:
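HCMV AD169 infected HEL cells in 96-well plates at 0.1 pfu/cell for 30 min, washed twice, then given compound dilutions or DMSO diluent. Incubated 7 days at 37 °C. Cells scraped and sonicated. Progeny titered by end-dilution, in triplicate, 3- or 5-fold serial dilutions on fresh HEL cells, read after 14 days as the highest dilution with enumerable plaques.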
One may read the IC90 as the concentration needed for an effect of 90%. A lower IC90 goes with an effect from little substance. For `Nc1nc(O)cc(Nc2cc(Cl)cc(Cl)c2)n1`, the IC90 was 91 µM.

The compound `Oc1[nH]c(Nc2cc(Cl)cc(Cl)c2)nc2ncnc1-2` returned an IC90 of 56 µM.

`Nc1nc(Cl)cc(Nc2ccc(Cl)c(Cl)c2)n1`: the IC90 is 8.7 µM.

With `Nc1[nH]c(Nc2cc(Cl)cc(Cl)c2)nc2ncnc1-2`, the IC90 amounted to 16.8 µM.

`Nc1nc2c(ncn2COC(CO)CO)c(=O)[nH]1` [GANCICLOVIR] registered an IC90 of 2.1 µM.

As to `Nc1nc(Cl)cc(Nc2cc(Cl)cc(Cl)c2)n1`, it took 18 µM to reach the 90% level (IC90).

Regarding `Oc1cc(Nc2cc(Cl)cc(Cl)c2)nc(O)n1`, the IC90 worked out at 69 µM. Against the preceding compound, the IC90 is about 3.8-fold higher.

The test system of another experiment is HEL. Briefly: Inhibitory activity against HCMV DNA synthesis in virus infected cells. As to conditions: Homo sapiens. In kind it is functional, cell-based. The method in brief:
as §1
`Oc1cc(Nc2ccc(Cl)c(Cl)c2)nc(O)n1`: the IC50 stood at 40 µM. In other words, the double-digit micromolar range.

`Nc1nc(O)cc(Nc2cc(Cl)cc(Cl)c2)n1` came in with a 50% inhibitory concentration (IC50) of 28 µM.

Take `Oc1[nH]c(Nc2cc(Cl)cc(Cl)c2)nc2ncnc1-2`: the IC50 was 33 µM.

Take `Nc1nc(Cl)cc(Nc2ccc(Cl)c(Cl)c2)n1`: the midpoint of inhibition, the IC50, lay at 9.1 µM.

In the case of `Nc1[nH]c(Nc2cc(Cl)cc(Cl)c2)nc2ncnc1-2`, the IC50 was determined as 8 µM.

`Oc1[nH]c(Nc2ccc(Cl)c(Cl)c2)nc2ncnc1-2` returned an IC50 of 12 µM.

In turn, `Nc1nc(O)cc(Nc2ccc(Cl)c(Cl)c2)n1` returned an IC50 of 25 µM.

`Oc1cc(Nc2cc(Cl)cc(Cl)c2)nc(O)n1`: the IC50 is 25 µM.

The next experiment concerns HEL. Briefly: Inhibition against DNA of uninfected HEL cells by incorporation of [3H]TdR. The conditions noted are these: Homo sapiens. Type of experiment: functional, cell-based. The method in brief: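 About 1/3 confluent uninfected HEL monolayers in DMEM + 10% FCS, preincubated 24 h at 37 °C. Serial compound dilutions in DMSO (or DMSO alone) added to duplicate wells with [3H]thymidine 1 μCi/mL for 24 h. Cells lysed with 0.4 M NaOH, then 5% TCA precipitate collected on filters and counted. IC50 is 50% inhibition of incorporation.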
Turning to `Nc1nc(O)cc(Nc2ccc(Cl)c(F)c2)n1`, the IC50 amounted to 165 µM.

For `Oc1cc(Nc2ccc(Cl)c(Cl)c2)nc(O)n1`, the IC50 was > 200 µM.

Take `Nc1nc(O)cc(Nc2cc(Cl)cc(Cl)c2)n1`: the midpoint of inhibition, the IC50, lay at 95 µM.

Consider `Oc1cc(Nc2ccc(Cl)c(F)c2)nc(O)n1`, for which the IC50 is > 200 µM.

For the compound `Nc1nc(O)cc(Nc2cc(F)cc(Cl)c2)n1`, the IC50 was > 200 µM.

`Oc1[nH]c(Nc2cc(Cl)cc(Cl)c2)nc2ncnc1-2` returned an IC50 of 400 µM.

Compound `Nc1nc(Cl)cc(Nc2ccc(Cl)c(Cl)c2)n1` gave an IC50 of 31 µM. Against the preceding compound, the IC50 is about 13-fold lower.

Take `OCC(CO)OCn1cnc2c(O)nc(Nc3cc(Cl)cc(Cl)c3)nc21`: the IC50 amounted to 41.7 µM. This IC50 and that of the compound before are within 1.5-fold of each other.

In turn, `Nc1[nH]c(Nc2ccc(Cl)c(Cl)c2)nc2ncnc1-2` returned an IC50 of 3.4 µM.

For `Nc1[nH]c(Nc2cc(Cl)cc(Cl)c2)nc2ncnc1-2`, it took 40 µM to reach half-maximal inhibition (IC50).

With `Nc1nc(Nc2cc(Cl)cc(Cl)c2)nc2c1ncn2[C@H]1C[C@H](O)[C@@H](CO)O1`, it took 0.5 µM to reach half-maximal inhibition (IC50).

Turning to `Nc1nc(O)cc(Nc2ccc(F)c(F)c2)n1`, the IC50 is > 200 µM.

With `OCCOCn1cnc2c(Cl)nc(Nc3cc(Cl)cc(Cl)c3)nc21`, inhibition was half-maximal at 14.4 µM (IC50). This counts as double-digit micromolar.

Regarding `OCCOCn1cnc2c(O)nc(Nc3cc(Cl)cc(Cl)c3)nc21`, the IC50 turned out to be 14 µM. This IC50 and that of the compound before are within 1.5-fold of each other.

In the case of `Oc1cc(Nc2cc(F)cc(Cl)c2)nc(O)n1`, the IC50 is > 200 µM.

The compound `Nc1nc(Nc2cc(Cl)cc(Cl)c2)nc2c1ncn2COCCO` gave an IC50 of 1.4 µM.

Consider `Oc1cc(Nc2ccc(F)c(Cl)c2)nc(O)n1`, for which the IC50 was > 200 µM.

Regarding `Oc1cc(Nc2ccc(F)c(F)c2)nc(O)n1`, the IC50 was > 200 µM.

Compound `Oc1[nH]c(Nc2ccc(Cl)c(Cl)c2)nc2ncnc1-2` registered an IC50 of 60 µM.

For the compound `Oc1cc(Nc2cc(F)cc(F)c2)nc(O)n1`, the IC50 was > 200 µM.

With `Nc1nc(O)cc(Nc2cc(F)cc(F)c2)n1`, the IC50 is > 200 µM.

`Nc1nc2c(ncn2COC(CO)CO)c(=O)[nH]1` [GANCICLOVIR] gave an IC50 of 7 µM. This counts as single-digit micromolar.

`Nc1nc(O)cc(Nc2ccc(Cl)c(Cl)c2)n1`: 32 µM corresponded to half-maximal inhibition (IC50).

For the compound `Nc1nc(Cl)cc(Nc2cc(Cl)cc(Cl)c2)n1`, the midpoint of inhibition, the IC50, lay at 32 µM. That is a double-digit micromolar value.

Regarding `OC[C@H]1O[C@@H](n2cnc3c(O)nc(Nc4cc(Cl)cc(Cl)c4)nc32)C[C@@H]1O`, the IC50 is 13 µM. Against the preceding compound, the IC50 is about 2.5-fold lower.

In turn, `Nc1nc(O)cc(Nc2ccc(F)c(Cl)c2)n1` yielded an IC50 of 110 µM.

`Oc1cc(Nc2cc(Cl)cc(Cl)c2)nc(O)n1` yielded an IC50 of 100 µM.

The compound `OC[C@H]1O[C@@H](n2cnc3c(Cl)nc(Nc4cc(Cl)cc(Cl)c4)nc32)C[C@@H]1O` gave an IC50 of 3.4 µM.

Compound `Nc1nc(Nc2cc(Cl)cc(Cl)c2)nc2c1ncn2COC(CO)CO` registered an IC50 of 5 µM.

Values taken from ChEMBL document CHEMBL1128369, “Haloanilino derivatives of pyrimidines, purines, and purine nucleoside analogs: synthesis and activity against human cytomegalovirus” (J Med Chem, 1995).
